Data: ChEMBL document CHEMBL4184147, “Polyphenolic Phytochemicals in Cancer Prevention and Therapy: Bioavailability versus Bioefficacy” (J Med Chem, 2017)

Key:
T47D [1] = test: Cytotoxicity against human T47D cells assessed as decrease in cell viability after 48 hrs by trypan blue exclusion and LDH release
T47D [2] = test: Cytotoxicity against human T47D cells assessed as cell viability at 41 uM after 48 hrs by MTT assay; assay type: functional; conditions: read-out: Activity
BXPC-3 [3] = test: Cytotoxicity against human BxPC3 cells assessed as decrease in cell viability after 48 hrs by MTT assay; assay type: functional, cell-based; conditions: BXPC-3, 48 h
[4] = Cytotoxicity against human MML1 cells assessed as cell viability at 41 uM after 48 hrs by MTT assay; assay type: functional; conditions: read-out: Activity
U-87 MG [5] = test: Cytotoxicity against human U87 cells assessed as decrease in cell viability after 48 hrs by trypan blue exclusion and LDH release
HT-29 [6] = test: Cytotoxicity against human HT-29 cells assessed as cell viability at 41 uM after 48 hrs by MTT assay; assay type: functional; conditions: HT-29, 48 h, read-out: Activity
NCI-H460 [7] = test: Cytotoxicity against human NCI-H460 cells assessed as decrease in cell viability after 48 hrs by MTT assay; assay type: functional, cell-based; conditions: NCI-H460, 48 h
PANC-1 [8] = test: Cytotoxicity against human PANC1 cells assessed as cell viability at 41 uM after 48 hrs by MTT assay; assay type: functional; conditions: PANC-1, 48 h, read-out: Activity
SK-MEL-2 [9] = test: Cytotoxicity against human SK-MEL-2 cells assessed as cell viability at 41 uM after 48 hrs by MTT assay; assay type: functional; conditions: SK-MEL-2, 48 h, read-out: Activity
PANC-1 [10] = test: Cytotoxicity against human PANC1 cells assessed as decrease in cell viability after 48 hrs by MTT assay; assay type: functional, cell-based; conditions: PANC-1, 48 h
A549 [11] = test: Cytotoxicity against human A549 cells assessed as cell viability at 41 uM after 48 hrs by MTT assay; assay type: functional; conditions: A549, 48 h, read-out: Activity
BXPC-3 [12] = test: Cytotoxicity against human BxPC3 cells assessed as cell viability at 41 uM after 48 hrs by MTT assay; assay type: functional; conditions: BXPC-3, 48 h, read-out: Activity
Mus musculus [13] = test: (§1) Tmax in mouse at 100 mg/kg, po by HPLC method; assay type: ADME, organism-based; conditions: in vivo
Summary of the method: (§2)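 Given orally in a self-microemulsifying delivery system (60% surfactant, emulsifier OP:Cremophor EL 1:1; 30% PEG 400 cosurfactant; 10% ethyl oleate oil), total volume no more than 100 μL. Plasma levels measured by previously described methods.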

[14] = Cytotoxicity against human MML1 cells assessed as decrease in cell viability after 48 hrs by MTT assay; assay type: functional, cell-based
COLO 201 [15] = test: Cytotoxicity against human COLO201 cells assessed as cell viability at 41 uM after 48 hrs by MTT assay; assay type: functional; conditions: COLO 201, 48 h, read-out: Activity
[16] = Plasma concentration in mouse at 100 mg/kg, po at 60 mins by LC-MS/MS method; assay type: ADME, organism-based
Summary of the method: (§3)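 For IV dosing, compound dissolved in DMSO:ethanol (2:1), total volume no more than 30 μL. For oral dosing, compound given in a self-microemulsifying delivery system (60% surfactant, emulsifier OP:Cremophor EL 1:1; 30% PEG 400; 10% ethyl oleate), total volume no more than 100 μL. Plasma levels measured by previously described methods.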

NCI-H460 [17] = test: Cytotoxicity against human NCI-H460 cells assessed as cell viability at 41 uM after 48 hrs by MTT assay; assay type: functional; conditions: NCI-H460, 48 h, read-out: Activity
MDA-MB-231 [18] = test: Cytotoxicity against human MDA-MB-231 cells assessed as decrease in cell viability after 48 hrs by trypan blue exclusion and LDH release; conditions: MDA-MB-231, 48 h
MDA-MB-231 [19] = test: Cytotoxicity against human MDA-MB-231 cells assessed as cell viability at 41 uM after 48 hrs by MTT assay; assay type: functional; conditions: MDA-MB-231, 48 h, read-out: Activity
Lipid bilayer = test: Induction of DOPC/n-decane bilayer property changes assessed as concentration required to double gramicidin-induced quencher influx rate by […]
COLO 201 [20] = test: Cytotoxicity against human COLO201 cells assessed as decrease in cell viability after 48 hrs by trypan blue exclusion and LDH release; conditions: COLO 201, 48 h
A549 [21] = test: Cytotoxicity against human A549 cells assessed as decrease in cell viability after 48 hrs by trypan blue exclusion and LDH release; conditions: A549, 48 h
Mus musculus [22] = test: (§4) Cmax in mouse at 100 mg/kg, po by HPLC method; assay type: ADME, organism-based; set-up: dose 100 mg/kg, route oral; conditions: in vivo
Summary of the method: (§5)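 For oral dosing, polyphenol was dissolved in a self-microemulsifying delivery system: 60% surfactant (emulsifier OP:Cremophor EL 1:1), 30% cosurfactant (PEG 400) and 10% oil (ethyl oleate). Total volume given was never above 100 μL. Plasma levels were quantified by previously described methods.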

LN-229 [23] = test: Cytotoxicity against human LN229 cells assessed as decrease in cell viability after 48 hrs by trypan blue exclusion and LDH release; conditions: LN-229, 48 h
[24] = Cmax in mouse at 10 mg/kg, iv by LC-MS/MS method; assay type: ADME, organism-based; set-up: dose 10 mg/kg, route intravenous; conditions: in vivo
Summary of the method: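 Mouse iv dosing used polyphenol dissolved in DMSO:ethanol (2:1), with total injected volume never above 30 μL. Plasma levels were measured by previously described methods.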

SK-MEL-2 [25] = test: Cytotoxicity against human SK-MEL-2 cells assessed as decrease in cell viability after 48 hrs by MTT assay; assay type: functional, cell-based; conditions: SK-MEL-2, 48 h
U-87 MG [26] = test: Cytotoxicity against human U87 cells assessed as cell viability at 41 uM after 48 hrs by MTT assay; assay type: functional, U-87MG ATCC; conditions: read-out: Activity
[27] = Plasma concentration in mouse at 10 mg/kg, iv at 60 mins by LC-MS/MS method; assay type: ADME, organism-based
Summary of the method: as §3

HT-29 [28] = test: Cytotoxicity against human HT-29 cells assessed as decrease in cell viability after 48 hrs by trypan blue exclusion and LDH release; conditions: HT-29, 48 h
LN-229 [29] = test: Cytotoxicity against human LN229 cells assessed as cell viability at 41 uM after 48 hrs by MTT assay; assay type: functional; conditions: LN-229, 48 h, read-out: Activity
[30] = Tmax in mouse at 10 mg/kg, iv by LC-MS/MS method; assay type: ADME, organism-based; conditions: in vivo
Summary of the method: as §3

MDA-MB-231 [31] = test: Cytotoxicity against human MDA-MB-231 cells assessed as cell viability at 14 uM after 48 hrs by MTT assay; assay type: functional; conditions: MDA-MB-231, 48 h, read-out: Activity
[32] = Cytotoxicity against human MML1 cells assessed as cell viability at 14 uM after 48 hrs by MTT assay; assay type: functional; conditions: read-out: Activity
HT-29 [33] = test: Cytotoxicity against human HT-29 cells assessed as cell viability at 14 uM after 48 hrs by MTT assay; assay type: functional; conditions: HT-29, 48 h, read-out: Activity
LN-229 [34] = test: Cytotoxicity against human LN229 cells assessed as cell viability at 14 uM after 48 hrs by MTT assay; assay type: functional; conditions: LN-229, 48 h, read-out: Activity
SK-MEL-2 [35] = test: Cytotoxicity against human SK-MEL-2 cells assessed as cell viability at 14 uM after 48 hrs by MTT assay; assay type: functional; conditions: SK-MEL-2, 48 h, read-out: Activity
U-87 MG [36] = test: Cytotoxicity against human U87 cells assessed as cell viability at 14 uM after 48 hrs by MTT assay; assay type: functional, U-87MG ATCC; conditions: read-out: Activity
[37] = as §1; assay type: ADME, organism-based; conditions: in vivo
Summary of the method: as §2

PANC-1 [38] = test: Cytotoxicity against human PANC1 cells assessed as cell viability at 14 uM after 48 hrs by MTT assay; assay type: functional; conditions: PANC-1, 48 h, read-out: Activity
[39] = as §4; assay type: ADME, organism-based; set-up: dose 100 mg/kg, route oral; conditions: in vivo
Summary of the method: as §5

A549 [40] = test: Cytotoxicity against human A549 cells assessed as cell viability at 14 uM after 48 hrs by MTT assay; assay type: functional; conditions: A549, 48 h, read-out: Activity
NCI-H460 [41] = test: Cytotoxicity against human NCI-H460 cells assessed as cell viability at 14 uM after 48 hrs by MTT assay; assay type: functional; conditions: NCI-H460, 48 h, read-out: Activity
Homo sapiens = test: Renal toxicity in patient assessed as decrease in glomerular flow rate at 1400 mg/m'2, iv administered as bolus dose measured after 24 hrs relative to control; assay type: organism-based; set-up: scale not given: the % may be the effect or the level left; conditions: in vivo
T47D [42] = test: Cytotoxicity against human T47D cells assessed as cell viability at 14 uM after 48 hrs by MTT assay; assay type: functional; conditions: read-out: Activity
BXPC-3 [43] = test: Cytotoxicity against human BxPC3 cells assessed as cell viability at 14 uM after 48 hrs by MTT assay; assay type: functional; conditions: BXPC-3, 48 h, read-out: Activity
COLO 201 [44] = test: Cytotoxicity against human COLO201 cells assessed as cell viability at 14 uM after 48 hrs by MTT assay; assay type: functional; conditions: COLO 201, 48 h, read-out: Activity

With `COc1cc(/C=C/C(=O)CC(=O)/C=C/c2ccc(O)c(OC)c2)ccc1O` [CURCUMIN] the IC50 (T47D [1]) was 19 µM, the viability at 41 µM (T47D [2]) was 88% and the IC50 (BXPC-3 [3]) was 29 µM. The viability at 41 µM [4] was 105%, the IC50 (U-87 MG [5]) was 16 µM and the viability at 41 µM (HT-29 [6]) was 83%. It also gave an IC50 (NCI-H460 [7]) of 15 µM, a viability at 41 µM (PANC-1 [8]) of 99% and a viability at 41 µM (SK-MEL-2 [9]) of 97%. It also gave an IC50 (PANC-1 [10]) of 53 µM, a viability at 41 µM (A549 [11]) of 96% and a viability at 41 µM (BXPC-3 [12]) of 102%. For the same compound, the Tmax (Mus musculus [13]) was 15 min, the IC50 [14] was 19 µM and the viability at 41 µM (COLO 201 [15]) was 81%. The concentration at 1 h [16] was < 1 µM, the viability at 41 µM (NCI-H460 [17]) was 95% and the IC50 (MDA-MB-231 [18]) was 12 µM. It also gave a viability at 41 µM (MDA-MB-231 [19]) of 90%, an Activity (Lipid bilayer) of 8.6 µM and an IC50 (COLO 201 [20]) of 18 µM. For the same compound, the IC50 (A549 [21]) was 18 µM, the Cmax (Mus musculus [22]) was 27 µM and the IC50 (LN-229 [23]) was 15 µM. The Cmax [24] was 81 µM, the IC50 (SK-MEL-2 [25]) was 36 µM and the viability at 41 µM (U-87 MG [26]) was 92%. For the same compound, the concentration at 1 h [27] was < 1 µM, the IC50 (HT-29 [28]) was 14 µM and the viability at 41 µM (LN-229 [29]) was 91%.

In the case of `O=c1c(O)c(-c2ccc(O)c(O)c2)oc2cc(O)cc(O)c12` [QUERCETIN], the IC50 (T47D [1]) is reported as 11 µM, the Tmax [30] is reported as 5 min and the viability at 14 µM (MDA-MB-231 [31]) is reported as 103%. For the same compound, the viability at 14 µM [32] was 103%, the IC50 (BXPC-3 [3]) was 16 µM and the viability at 14 µM (HT-29 [33]) was 94%. It also gave an IC50 (U-87 MG [5]) of 23 µM, a viability at 14 µM (LN-229 [34]) of 106% and a viability at 14 µM (SK-MEL-2 [35]) of 97%. The IC50 (NCI-H460 [7]) was 12 µM, the IC50 (PANC-1 [10]) was 62 µM and the viability at 14 µM (U-87 MG [36]) was 97%. For the same compound, the Tmax [37] was 15 min, the IC50 [14] was 15 µM and the concentration at 1 h [16] was < 1 µM. It also gave a viability at 14 µM (PANC-1 [38]) of 102%, an IC50 (MDA-MB-231 [18]) of 20 µM and an IC50 (COLO 201 [20]) of 19 µM. For the same compound, the IC50 (A549 [21]) was 13 µM, the Cmax [39] was 8 µM and the viability at 14 µM (A549 [40]) was 104%. It also gave a viability at 14 µM (NCI-H460 [41]) of 95%, an Activity (Homo sapiens) of 20% and an IC50 (LN-229 [23]) of 12 µM. The Cmax [24] was 27 µM, the IC50 (SK-MEL-2 [25]) was 12 µM and the viability at 14 µM (T47D [42]) was 100%. For the same compound, the concentration at 1 h [27] was < 1 µM, the IC50 (HT-29 [28]) was 18 µM and the viability at 14 µM (BXPC-3 [43]) was 96%. The viability at 14 µM (COLO 201 [44]) was 101%.
